Substrate in data set [1]: O=C1Nc2ccc(S(=O)(=O)NCCCOP(=O)(O)O)c3cccc1c23
The data set is described as follows: (§1) Activity at Mycobacterium tuberculosis recombinant lumazine synthase after 30 mins by fluorescence assay. The procedure, abridged: (§2)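 Recombinant M. tuberculosis lumazine synthase (2 μM) in 100 mM Tris-HCl pH 7.0, 100 mM NaCl, 5 mM DTT, 2% DMSO. Dihydroxybutanone phosphate was fixed at 100 μM, pyrimidinedione substrate varied 3–100 μM, and inhibitor 0–200 μM. Reactions were started with the pyrimidinedione substrate. Lumazine formation was read at 408 nm for 30 min at 27 °C. Velocity–substrate data were fitted by nonlinear regression to alternative inhibition models.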

Substrate in data set [2]: O=C1Nc2ccc(S(=O)(=O)NCCCCOP(=O)(O)O)c3cccc1c23
The data set is described as §1. The procedure, abridged: as §2

Substrate in data set [3]: O=C1Nc2ccc(S(=O)(=O)NCCOP(=O)(O)O)c3cccc1c23
Described as §1. The procedure, abridged:
as §2

Substrate in data set [4]: CCOC(=O)C(=O)Nc1c(Cl)[nH]c(=O)[nH]c1=O
The data set is described as §1. The procedure, abridged: as §2

Substrate in data set [5]: O=C1Nc2ccc(S(=O)(=O)NCCCCCOP(=O)(O)O)c3cccc1c23
Described as §1. The procedure, abridged:
as §2

Substrate in data set [6]: O=C1Nc2ccc(S(=O)(=O)NCCCCCCOP(=O)(O)O)c3cccc1c23
The data set is described as §1. The procedure, abridged:
as §2

B1: 6,7-dimethyl-8-ribityllumazine synthase (Mycobacterium tuberculosis), P9WHE9 (protein)
chain: MKGGAGVPDLPSLDASGVRLAIVASSWHGKICDALLDGARKVAAGCGLDDPTVVRVLGAIEIPVVAQELARNHDAVVALGVVIRGQTPHFDYVCDAVTQGLTRVSLDSSTPIANGVLTTNTEEQALDRAGLPTSAEDKGAQATVAALATALTLRELRAHS
On to B1, for which the kcat (usually the maximal rate divided by the concentration of active sites) in data set [1] was determined as 0.0075 s⁻¹; in data set [2] it was 0.00733 s⁻¹; in data set [3] it was 0.00683 s⁻¹; in data set [4] it was 0.0102 s⁻¹; in data set [5], 0.0075 s⁻¹; in data set [6], 0.0075 s⁻¹.

For the origin of these results see ChEMBL document CHEMBL1157805, “Virtual screening, selection and development of a benzindolone structural scaffold for inhibition of lumazine synthase” (Bioorg Med Chem, 2010).
